We go through nine compounds from ChEMBL document CHEMBL1123457, “Effect of methoxy substitution on the adrenergic activity of three structurally related alpha 2-adrenoreceptor antagonists” (J Med Chem, 1986).

The target of assay [1] is T1, Alpha-2 adrenergic receptor (Mus musculus) (UniProt P30545+Q01338+Q01337). Kind of assay: Agonist potency towards alpha-2 adrenergic receptor in the mouse isolated electrically stimulated vas deferens with reference to clonidine (prejunctional). It counts as functional, tissue-based. The method, boiled down: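 Mouse vas deferens from adult male MFI mice (>30 g), 0.5 g initial tension, in magnesium-free Krebs at 30 °C, gassed 95% O2/5% CO2. Field stimulation at 0.1 Hz with 3-ms pulses; voltage of 100-140 V set to give about 100 mg twitch, recorded isometrically. Repeated cumulative concentration-response curves to clonidine were run until ID50 values were consistent.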

The target of assay [2] is T1, Alpha-2 adrenergic receptor (Mus musculus). Kind of assay: Antagonist potency towards alpha-2 adrenergic receptor in the mouse isolated electrically stimulated vas deferens with reference to idazoxan (prejunctional). It counts as functional, tissue-based. In short, it runs like this:
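Mouse vas deferens (adult male MFI mice, >30 g) under 0.5 g tension in magnesium-free Krebs, 30 °C, 95% O2/5% CO2. Field stimulation at 0.1 Hz, 3-ms pulses, 100-140 V giving about 100 mg twitch, isometric recording. Twitches were inhibited by 110 nM clonidine in the Krebs.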

Assay [3] concerns the target T2, Adrenergic receptor alpha-1 (Rattus norvegicus) (UniProt P15823+P23944+P43140). Kind of assay: Antagonist potency towards alpha-1 adrenergic receptor in the rat isolated anococcygeus with reference to pA2 idazoxan (postjunctional).
Assay [4] has as its system Adrenergic receptor alpha-1 (Mus musculus). Kind of assay: Agonist potency towards alpha-1 adrenergic receptor in the mouse isolated electrically stimulated vas deferens with reference to phenylephrine (postjunctional).
For assay [5], the species on record is Rattus norvegicus. Kind of assay: Agonist potency of phenylephrine in rat isolated anococcygeus muscle. It counts as functional, Muscle tissue.
Assay [6] concerns the target T2, Adrenergic receptor alpha-1 (Rattus norvegicus). Kind of assay: Agonist potency towards alpha-1 adrenergic receptor in the rat isolated electrically stimulated vas deferens with reference to phenylephrine (postjunctional). It counts as functional, tissue-based. The method, boiled down: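 Vas deferens in Krebs solution (NaCl 118 mM, KCl 4.7 mM, CaCl2 2.5 mM, KH2PO4 1.2 mM, MgSO4 0.6 mM, NaHCO3 25 mM, dextrose 11.1 mM), gassed with 95% O2/5% CO2, at 30 °C. Intramural nerves stimulated with 3-ms rectangular pulses, 40 V, 0.1 Hz. Contractions recorded isometrically.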

The target in assay [7] is T3, Adrenergic receptor alpha-2 (Rattus norvegicus, UniProt P22086+P19328+P22909).
T3 sequence (P22086 whole entry): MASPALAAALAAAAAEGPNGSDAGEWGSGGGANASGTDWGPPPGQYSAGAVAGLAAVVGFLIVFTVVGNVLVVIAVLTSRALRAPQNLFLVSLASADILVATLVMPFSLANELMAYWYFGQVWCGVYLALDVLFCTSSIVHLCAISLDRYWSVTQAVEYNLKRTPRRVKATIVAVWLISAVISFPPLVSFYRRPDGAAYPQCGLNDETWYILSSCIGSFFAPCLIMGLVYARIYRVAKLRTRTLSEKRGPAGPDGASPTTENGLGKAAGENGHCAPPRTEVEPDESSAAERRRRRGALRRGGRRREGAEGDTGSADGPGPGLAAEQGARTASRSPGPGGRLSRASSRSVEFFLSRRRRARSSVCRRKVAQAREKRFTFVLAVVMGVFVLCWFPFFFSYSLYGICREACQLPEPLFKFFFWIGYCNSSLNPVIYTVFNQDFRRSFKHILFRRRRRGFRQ
T3 sequence (P19328 whole entry): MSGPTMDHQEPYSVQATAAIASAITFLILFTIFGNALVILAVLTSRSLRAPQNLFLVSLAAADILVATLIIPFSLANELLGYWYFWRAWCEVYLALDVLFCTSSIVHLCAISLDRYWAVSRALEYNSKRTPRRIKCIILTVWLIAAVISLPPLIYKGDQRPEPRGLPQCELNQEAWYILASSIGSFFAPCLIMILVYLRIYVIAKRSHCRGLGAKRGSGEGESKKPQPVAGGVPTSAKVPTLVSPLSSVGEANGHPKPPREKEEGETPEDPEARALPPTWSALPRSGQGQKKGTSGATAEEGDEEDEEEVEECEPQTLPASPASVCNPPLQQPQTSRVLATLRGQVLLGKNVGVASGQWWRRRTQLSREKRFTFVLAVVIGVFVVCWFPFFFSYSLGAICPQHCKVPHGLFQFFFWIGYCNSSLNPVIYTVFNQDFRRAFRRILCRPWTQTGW
T3 sequence (P22909 whole entry): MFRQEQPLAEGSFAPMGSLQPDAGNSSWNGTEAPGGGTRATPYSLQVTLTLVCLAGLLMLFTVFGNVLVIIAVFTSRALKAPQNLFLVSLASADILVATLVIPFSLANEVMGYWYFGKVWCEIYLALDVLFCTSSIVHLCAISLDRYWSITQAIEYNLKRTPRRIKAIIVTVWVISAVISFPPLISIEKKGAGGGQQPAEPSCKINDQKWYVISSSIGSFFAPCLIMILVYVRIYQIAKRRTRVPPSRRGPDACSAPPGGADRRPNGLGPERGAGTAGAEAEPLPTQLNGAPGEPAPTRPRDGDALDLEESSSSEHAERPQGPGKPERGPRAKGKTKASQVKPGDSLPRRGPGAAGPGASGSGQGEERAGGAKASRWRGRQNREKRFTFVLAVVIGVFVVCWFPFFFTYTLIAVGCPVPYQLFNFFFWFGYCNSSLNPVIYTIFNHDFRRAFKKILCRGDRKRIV
Kind of assay: Antagonist potency towards alpha-2 adrenergic receptor in the rat electrically stimulated vas deferens with reference to P-aminoclonidine. It counts as functional, tissue-based.

Assay [8] deals with T4, Adrenergic receptor alpha-1 (Rattus norvegicus, UniProt P15823+P23944+P43140).
T4 sequence (P15823 whole entry): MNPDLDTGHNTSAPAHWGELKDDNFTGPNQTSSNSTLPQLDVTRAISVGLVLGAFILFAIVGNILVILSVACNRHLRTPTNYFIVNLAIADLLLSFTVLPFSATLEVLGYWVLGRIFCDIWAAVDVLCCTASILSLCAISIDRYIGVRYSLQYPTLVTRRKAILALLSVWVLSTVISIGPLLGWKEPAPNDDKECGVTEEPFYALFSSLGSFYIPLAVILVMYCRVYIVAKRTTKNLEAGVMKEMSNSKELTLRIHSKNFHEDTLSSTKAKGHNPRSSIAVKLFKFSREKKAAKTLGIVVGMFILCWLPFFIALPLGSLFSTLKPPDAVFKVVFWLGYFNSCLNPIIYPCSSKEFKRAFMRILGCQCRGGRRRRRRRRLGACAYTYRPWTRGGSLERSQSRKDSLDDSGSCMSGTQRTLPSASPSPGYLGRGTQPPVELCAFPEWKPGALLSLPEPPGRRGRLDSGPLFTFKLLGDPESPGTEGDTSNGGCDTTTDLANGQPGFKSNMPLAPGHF
T4 sequence (P23944 whole entry): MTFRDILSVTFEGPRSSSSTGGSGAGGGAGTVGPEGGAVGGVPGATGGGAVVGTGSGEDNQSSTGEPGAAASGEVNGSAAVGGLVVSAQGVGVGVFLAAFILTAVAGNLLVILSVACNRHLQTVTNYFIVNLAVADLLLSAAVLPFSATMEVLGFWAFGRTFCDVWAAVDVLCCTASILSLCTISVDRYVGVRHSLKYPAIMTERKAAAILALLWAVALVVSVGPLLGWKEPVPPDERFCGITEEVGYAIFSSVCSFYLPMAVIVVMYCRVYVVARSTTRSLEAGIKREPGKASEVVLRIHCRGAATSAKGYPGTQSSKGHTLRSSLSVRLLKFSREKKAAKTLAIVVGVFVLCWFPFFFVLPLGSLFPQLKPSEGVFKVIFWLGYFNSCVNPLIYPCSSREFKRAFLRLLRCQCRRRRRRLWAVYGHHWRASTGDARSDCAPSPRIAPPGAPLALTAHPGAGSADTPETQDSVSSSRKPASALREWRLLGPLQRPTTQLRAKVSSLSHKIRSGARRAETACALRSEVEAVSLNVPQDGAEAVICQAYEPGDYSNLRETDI
T4 sequence (P43140 whole entry): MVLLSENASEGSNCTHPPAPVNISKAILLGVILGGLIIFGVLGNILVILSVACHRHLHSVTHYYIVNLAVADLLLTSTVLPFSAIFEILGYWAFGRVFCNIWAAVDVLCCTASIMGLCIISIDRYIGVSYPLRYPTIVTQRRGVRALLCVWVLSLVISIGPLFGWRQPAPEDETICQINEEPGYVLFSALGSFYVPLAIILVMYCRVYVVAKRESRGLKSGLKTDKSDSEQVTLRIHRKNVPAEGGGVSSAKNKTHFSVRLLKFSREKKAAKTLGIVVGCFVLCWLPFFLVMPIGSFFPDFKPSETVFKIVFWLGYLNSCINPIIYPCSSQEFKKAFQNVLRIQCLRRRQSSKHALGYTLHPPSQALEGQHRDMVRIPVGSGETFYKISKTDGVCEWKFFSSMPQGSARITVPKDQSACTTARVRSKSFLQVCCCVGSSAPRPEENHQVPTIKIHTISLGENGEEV
Kind of assay: Antagonist potency towards alpha-1 adrenergic receptor in the rat electrically stimulated vas deferens with reference to phenylephrine. It counts as functional, tissue-based.

Assay [9] relates to Adrenergic receptor alpha-1 (Rattus norvegicus). Kind of assay: Agonist potency towards alpha-1 adrenergic receptor in the rat isolated anococcygeus with reference to phenylephrine (postjunctional).
The test system is the same in assay [10]. Kind of assay: Antagonist potency towards alpha-1 adrenergic receptor in the rat isolated anococcygeus with reference to pA2 idazoxan (postjunctional).
Assay [11] concerns the target T2, Adrenergic receptor alpha-1 (Rattus norvegicus). Kind of assay: Antagonist potency towards alpha-1 adrenergic receptor in the rat isolated electrically stimulated vas deferens with reference to pA2 idazoxan (postjunctional). It counts as functional, tissue-based.

A value given as a limit tells only on which side of the number the result lay.

For `COC(Oc1ccc(Cl)c(Cl)c1)C1=NCCN1` (configuration not stated), the Potency in assay [1] amounted to 0; in assay [2], 0.0021; in assay [3] it was 0.063; in assay [4], 0.

In the case of `CCN(CC)CC1(OC)COc2ccccc2O1` (configuration not stated), the Potency is 0 in assay [1], 0.0037 in assay [2], less than 0.012 in assay [3] and 0 in assay [4].

For the compound `CNC[C@H](O)c1cccc(O)c1` [PHENYLEPHRINE], the pD2 in assay [5] is listed as 6.54.

On to `Clc1ccc(OCC2=NCCN2)cc1Cl`, for which the Potency was 0.16 in [6], less than 0.0008 in assay [1] and 0.018 in assay [2].

Take `COC1(CN2CCCCC2)COc2ccccc2O1` (configuration not stated): the figures for the pA2 in assay [7] and in assay [8] were 5.19 and less than 4.48, respectively. Also, the Potency in assay [1] was 0; in [2] it was 0.00065; in assay [9], 0; in assay [10], less than 0.012.

With `c1ccc2c(c1)OCC(C1=NCCN1)O2` (configuration not stated), the Potency was found to be 0 in [6], 1 in assay [11], 0 in assay [1] and 1 in [2].

As for `CCN(CC)CC1COc2ccccc2O1` (configuration not stated), the Potency in assay [1] stood at 0; in assay [2] it was 0.033; in assay [3] it was 0.52; in [4], 0.

Turning to `COC1(C2=NCCN2)COc2ccccc2O1` (configuration not stated), the pA2 (in general, a measure of antagonist potency on a negative log scale) in assay [7] came to 9.92; in assay [8] it was 7.43. The Potency is 0 in assay [6], 8.3 in [11], 0 in assay [1] and 11.3 in assay [2].

The compound `c1ccc2c(c1)OCC(CN1CCCCC1)O2` (configuration not stated) [PIPEROXAN] showed a pA2 in assay [7] of 7.54. Besides, the Potency was 0 in assay [6], 4.8 in assay [11], 0 in [1] and 0.29 in assay [2].
